# How the values were obtained:
# [1] = target: Phosphatidylinositol 4,5-bisphosphate 3-kinase catalytic subunit gamma isoform (Homo sapiens, UniProt P48736); test: Inhibition of human full length PI3Kgamma using PIP2/ATP as substrate after 30 mins by TR-FRET assay
# [2] = Drug metabolism in human hepatocytes assessed as formation of oxidative metabolite of pyrimidine moiety; assay type: ADME, cell-based, Hepatocyte
# [3] = target: PI3-kinase p110-alpha/p85-alpha (Homo sapiens, UniProt P42336); test: Inhibition of human full length PI3K p110alpha/p85 alpha using PIP2/ATP as substrate after 30 mins by TR-FRET assay
# [4] = Clearance in Sprague-Dawley rat at 1 mg/kg, iv administered via infusion over 30 mins measured over 24 hrs by LC/MS/MS analysis; assay type: ADME, organism-based; conditions: in vivo
# [5] = Oral bioavailability in Sprague-Dawley rat plasma at 5 mg/kg administered via gavage by LC/MS/MS analysis; assay type: ADME, organism-based
# Procedure, shortened: (§1)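 Oral dose of 5 mg/kg, formulated in 5% ethanol, 50% PEG 300 and 45% water. Bioavailability was referenced to the separate 1 mg/kg intravenous arm. Values are mean ± SD, n=3 animals per route.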
# [6] = Permeability from basolateral to apical side in human Caco2 cells; assay type: ADME, cell-based; conditions: Caco-2, read-out: permeability
# [7] = Permeability from apical to basolateral side in human Caco2 cells; assay type: ADME, cell-based; conditions: Caco-2, read-out: permeability
# [8] = Volume of distribution at steady state in Sprague-Dawley rat plasma at 1 mg/kg, iv administered via infusion over 30 mins measured over 24 hrs by LC/MS/MS analysis; assay type: ADME, organism-based; conditions: read-out: Vdss
# Procedure, shortened: (§2)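 Single intravenous dose of 1 mg/kg. Half-life, mean residence time and steady-state volume of distribution were taken from the iv arm. Values are mean ± SD, n=3 animals per route.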
# [9] = target: PI3-kinase p110-delta/p85-alpha (Homo sapiens, UniProt O00329); test: Inhibition of human full length PI3K p110delta/p85 alpha using PIP2/ATP as substrate after 30 mins by TR-FRET assay
# LNCaP [10] = test: Antitumor activity against human PTEN-deficient androgen responsive LNCAP cells xenografted in CB17 SCID mouse administered by oral gavage twice daily for 14 days; assay type: functional; conditions: 336 h, read-out: MED
# Procedure, shortened: (§3)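 Mice bearing LNCaP tumours were dosed at 15, 7.5 and 3 mg/kg twice a day. Tumour volume (mm3) was measured twice a week throughout. Growth inhibition was calculated after the final dose for each dose group.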
# [11] = Clearance in cynomolgus monkey plasma at 1 mg/kg, iv administered via infusion over 30 mins measured over 24 hrs by LC/MS/MS analysis; assay type: ADME, organism-based, Macaca fascicularis; procedure, shortened: as §2
# [12] = Clearance in Sprague-Dawley rat plasma at 1 mg/kg, iv administered via infusion over 30 mins measured over 24 hrs by LC/MS/MS analysis; assay type: ADME, organism-based; procedure, shortened: as §2
# [13] = Mean residence time in Beagle dog plasma at 1 mg/kg, iv administered via infusion over 30 mins measured over 24 hrs by LC/MS/MS analysis; assay type: ADME, organism-based, Canis lupus familiaris; procedure, shortened: as §2
# [14] = Mean residence time in cynomolgus monkey plasma at 1 mg/kg, iv administered via infusion over 30 mins measured over 24 hrs by LC/MS/MS analysis; assay type: ADME, organism-based, Macaca fascicularis; procedure, shortened: as §2
# [15] = Mean residence time in rhesus monkey plasma at 1 mg/kg, iv administered via infusion over 30 mins measured over 24 hrs by LC/MS/MS analysis; assay type: ADME, organism-based, Macaca mulatta; procedure, shortened: as §2
# LNCaP [16] = test: Antitumor activity against human PTEN-deficient androgen responsive LNCAP cells xenografted in CB17 SCID mouse assessed as tumor growth inhibition at 15 mg/kg administered by oral gavage twice daily for 14 days; assay type: functional; conditions: 336 h, read-out: TGI; procedure, shortened: as §3
# LNCaP [17] = test: Growth inhibition of PTEN-deficient human LNCAP cells after 72 hrs by Celltiter-Glo reagent based assay; assay type: functional
# MDA-MB-415 = test: Growth inhibition of PTEN-deficient human MDA-MB-415 cells after 72 hrs by Celltiter-Glo reagent based assay; assay type: functional; conditions: MDA-MB-415, 72 h
# [18] = Inhibition of PI3Kbeta mutant in PTEN-deficient human A498 cells assessed decrease in AKT1 phosphorylation at Ser473 after 2 hrs; conditions: A498, 2 h
# [19] = Apparent terminal half life in cynomolgus monkey plasma at 1 mg/kg, iv administered via infusion over 30 mins measured over 24 hrs by LC/MS/MS analysis; assay type: ADME, organism-based, Macaca fascicularis; conditions: read-out: betat1/2(app) (converted); procedure, shortened: as §2
# [20] = Oral bioavailability in Beagle dog plasma at 5 mg/kg administered via gavage by LC/MS/MS analysis; assay type: ADME, organism-based, Canis lupus familiaris; procedure, shortened: as §1
# ZR-75-1 = test: Growth inhibition of PTEN-deficient human ZR-75-1 cells after 72 hrs by Celltiter-Glo reagent based assay; assay type: functional; conditions: ZR-75-1, 72 h
# [21] = Volume of distribution at steady state in rhesus monkey at 1 mg/kg, iv administered via infusion over 30 mins measured over 24 hrs by LC/MS/MS analysis; assay type: ADME, organism-based, Macaca mulatta; conditions: in vivo, read-out: Vdss; procedure, shortened: as §2
# PC-3 = test: Growth inhibition of PTEN-deficient human PC3 cells after 72 hrs by Celltiter-Glo reagent based assay; assay type: functional; conditions: PC-3, 72 h
# [22] = Clearance in Beagle dog plasma at 1 mg/kg, iv administered via infusion over 30 mins measured over 24 hrs by LC/MS/MS analysis; assay type: ADME, organism-based, Canis lupus familiaris; procedure, shortened: as §2
# [23] = Oral bioavailability in cynomolgus monkey plasma at 5 mg/kg administered via gavage by LC/MS/MS analysis; assay type: ADME, organism-based, Macaca fascicularis; procedure, shortened: as §1
# [24] = Mean residence time in Sprague-Dawley rat plasma at 1 mg/kg, iv administered via infusion over 30 mins measured over 24 hrs by LC/MS/MS analysis; assay type: ADME, organism-based; procedure, shortened: as §2
# [25] = Volume of distribution at steady state in Beagle dog plasma at 1 mg/kg, iv administered via infusion over 30 mins measured over 24 hrs by LC/MS/MS analysis; assay type: ADME, organism-based, Canis lupus familiaris; conditions: read-out: Vdss; procedure, shortened: as §2
# A498 = test: Growth inhibition of human A498 cells harboring PI3Kbeta mutant after 72 hrs by Celltiter-Glo reagent based assay; assay type: functional; conditions: A498, 72 h
# Mus musculus [26] = test: In vivo inhibition of PI3Kbeta in CB17 SCID mouse xenografted with human PTEN-deficient androgen responsive LNCAP cells assessed as inhibition of AKT1 phosphorylation at Serine 473 at 15 mg/kg administered by oral gavage and measured after 2 hrs; assay type: functional
# [27] = Unbound fraction in cynomolgus monkey plasma; assay type: ADME, cell-free, Macaca fascicularis
# [28] = target: Voltage-gated inwardly rectifying potassium channel KCNH2 (Homo sapiens, UniProt Q12809); test: Inhibition of human ERG
# Procedure, shortened: (§4)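 Measured in binding assays against major human CYP450 enzymes and hERG.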
# [29] = Apparent terminal half life in rhesus monkey plasma at 1 mg/kg, iv administered via infusion over 30 mins measured over 24 hrs by LC/MS/MS analysis; assay type: ADME, organism-based, Macaca mulatta; conditions: read-out: betat1/2(app) (converted); procedure, shortened: as §2
# Mus musculus [30] = test: In vivo inhibition of PI3Kbeta in CB17 SCID mouse xenografted with human PTEN-deficient androgen responsive LNCAP cells assessed as inhibition of AKT1 phosphorylation at Serine 473 at […] administered by oral gavage and measured after 8 hrs; assay type: functional
# [31] = Unbound fraction in Beagle dog plasma; assay type: ADME, cell-free, Canis lupus familiaris
# [32] = Unbound fraction in rhesus monkey plasma; assay type: ADME, cell-free, Macaca mulatta
# LNCaP [33] = test: Antitumor activity against human PTEN-deficient androgen responsive LNCAP cells xenografted in CB17 SCID mouse assessed as tumor growth inhibition at 3 mg/kg administered by oral gavage twice daily for 14 days; assay type: functional; conditions: 336 h, read-out: TGI; procedure, shortened: as §3
# [34] = Clearance in rhesus monkey plasma at 1 mg/kg, iv administered via infusion over 30 mins measured over 24 hrs by LC/MS/MS analysis; assay type: ADME, organism-based, Macaca mulatta; procedure, shortened: as §2
# [35] = Volume of distribution at steady state in cynomolgus monkey at 1 mg/kg, iv administered via infusion over 30 mins measured over 24 hrs by LC/MS/MS analysis; assay type: ADME, organism-based, Macaca fascicularis; conditions: in vivo, read-out: Vdss; procedure, shortened: as §2
# [36] = Inhibition of human CYP450; assay type: ADME; procedure, shortened: as §4
# [37] = Apparent terminal half life in Sprague-Dawley rat plasma at 1 mg/kg, iv administered via infusion over 30 mins measured over 24 hrs by LC/MS/MS analysis; assay type: ADME, organism-based; conditions: read-out: betat1/2(app) (converted); procedure, shortened: as §2
# LNCaP [38] = test: Antitumor activity against human PTEN-deficient androgen responsive LNCAP cells xenografted in CB17 SCID mouse assessed as tumor growth inhibition at […] administered by oral gavage twice daily for 14 days; assay type: functional; conditions: 336 h, read-out: TGI
# [39] = Apparent terminal half life in Beagle dog plasma at 1 mg/kg, iv administered via infusion over 30 mins measured over 24 hrs by LC/MS/MS analysis; assay type: ADME, organism-based, Canis lupus familiaris; conditions: read-out: betat1/2(app) (converted); procedure, shortened: as §2
# [40] = Unbound fraction in Sprague-Dawley rat plasma; assay type: ADME, cell-free
# Chain of PI3-kinase p110-alpha/p85-alpha (P27986 whole entry, the tested form may be a part): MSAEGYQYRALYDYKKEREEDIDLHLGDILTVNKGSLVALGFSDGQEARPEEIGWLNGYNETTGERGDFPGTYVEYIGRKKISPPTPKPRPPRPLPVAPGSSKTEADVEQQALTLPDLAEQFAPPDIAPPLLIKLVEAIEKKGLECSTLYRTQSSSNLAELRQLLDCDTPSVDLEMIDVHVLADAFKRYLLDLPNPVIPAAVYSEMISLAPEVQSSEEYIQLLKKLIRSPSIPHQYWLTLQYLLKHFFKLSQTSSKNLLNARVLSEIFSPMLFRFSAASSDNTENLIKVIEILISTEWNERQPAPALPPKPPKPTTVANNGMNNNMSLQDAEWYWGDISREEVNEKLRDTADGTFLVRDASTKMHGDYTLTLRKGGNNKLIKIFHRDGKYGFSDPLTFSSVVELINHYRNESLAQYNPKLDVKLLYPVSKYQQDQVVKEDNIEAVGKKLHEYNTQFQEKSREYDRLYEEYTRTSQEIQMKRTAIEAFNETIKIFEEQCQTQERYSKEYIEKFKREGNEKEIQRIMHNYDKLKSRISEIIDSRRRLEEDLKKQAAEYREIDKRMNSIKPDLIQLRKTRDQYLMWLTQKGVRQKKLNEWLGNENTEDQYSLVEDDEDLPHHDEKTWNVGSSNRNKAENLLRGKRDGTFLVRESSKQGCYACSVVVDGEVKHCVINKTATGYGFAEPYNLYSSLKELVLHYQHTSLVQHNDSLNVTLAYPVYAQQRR
# Chain of PI3-kinase p110-alpha/p85-alpha (P42336 whole entry, the tested form may be a part): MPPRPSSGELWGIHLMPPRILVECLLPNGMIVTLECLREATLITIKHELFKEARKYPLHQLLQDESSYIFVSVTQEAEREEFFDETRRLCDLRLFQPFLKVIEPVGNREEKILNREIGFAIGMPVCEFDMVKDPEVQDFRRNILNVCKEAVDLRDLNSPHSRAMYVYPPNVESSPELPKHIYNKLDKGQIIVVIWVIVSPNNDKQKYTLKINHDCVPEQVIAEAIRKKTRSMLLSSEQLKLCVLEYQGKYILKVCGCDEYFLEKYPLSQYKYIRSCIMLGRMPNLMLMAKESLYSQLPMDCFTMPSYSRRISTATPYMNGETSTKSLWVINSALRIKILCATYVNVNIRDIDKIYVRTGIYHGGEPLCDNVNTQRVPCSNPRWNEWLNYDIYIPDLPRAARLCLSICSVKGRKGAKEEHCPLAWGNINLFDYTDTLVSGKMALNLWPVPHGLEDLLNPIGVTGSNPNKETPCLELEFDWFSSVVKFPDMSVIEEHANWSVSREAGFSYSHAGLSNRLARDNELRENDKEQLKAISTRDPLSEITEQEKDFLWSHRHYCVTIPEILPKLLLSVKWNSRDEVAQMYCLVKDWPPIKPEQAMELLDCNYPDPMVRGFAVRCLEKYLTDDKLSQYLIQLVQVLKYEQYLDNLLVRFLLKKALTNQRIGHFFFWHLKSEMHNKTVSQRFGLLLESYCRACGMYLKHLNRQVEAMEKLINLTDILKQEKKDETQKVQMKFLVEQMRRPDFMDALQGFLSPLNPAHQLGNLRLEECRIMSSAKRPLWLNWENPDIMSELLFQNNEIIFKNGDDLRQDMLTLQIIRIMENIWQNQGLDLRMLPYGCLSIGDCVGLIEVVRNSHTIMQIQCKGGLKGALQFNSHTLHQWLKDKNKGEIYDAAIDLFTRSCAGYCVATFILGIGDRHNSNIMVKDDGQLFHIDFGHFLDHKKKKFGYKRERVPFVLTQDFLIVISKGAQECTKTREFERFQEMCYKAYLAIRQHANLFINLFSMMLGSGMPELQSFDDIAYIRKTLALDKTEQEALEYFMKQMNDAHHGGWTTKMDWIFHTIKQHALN
# Chain of Phosphatidylinositol 4,5-bisphosphate 3-kinase catalytic subunit gamma isoform (P48736 whole entry, canonical isoform): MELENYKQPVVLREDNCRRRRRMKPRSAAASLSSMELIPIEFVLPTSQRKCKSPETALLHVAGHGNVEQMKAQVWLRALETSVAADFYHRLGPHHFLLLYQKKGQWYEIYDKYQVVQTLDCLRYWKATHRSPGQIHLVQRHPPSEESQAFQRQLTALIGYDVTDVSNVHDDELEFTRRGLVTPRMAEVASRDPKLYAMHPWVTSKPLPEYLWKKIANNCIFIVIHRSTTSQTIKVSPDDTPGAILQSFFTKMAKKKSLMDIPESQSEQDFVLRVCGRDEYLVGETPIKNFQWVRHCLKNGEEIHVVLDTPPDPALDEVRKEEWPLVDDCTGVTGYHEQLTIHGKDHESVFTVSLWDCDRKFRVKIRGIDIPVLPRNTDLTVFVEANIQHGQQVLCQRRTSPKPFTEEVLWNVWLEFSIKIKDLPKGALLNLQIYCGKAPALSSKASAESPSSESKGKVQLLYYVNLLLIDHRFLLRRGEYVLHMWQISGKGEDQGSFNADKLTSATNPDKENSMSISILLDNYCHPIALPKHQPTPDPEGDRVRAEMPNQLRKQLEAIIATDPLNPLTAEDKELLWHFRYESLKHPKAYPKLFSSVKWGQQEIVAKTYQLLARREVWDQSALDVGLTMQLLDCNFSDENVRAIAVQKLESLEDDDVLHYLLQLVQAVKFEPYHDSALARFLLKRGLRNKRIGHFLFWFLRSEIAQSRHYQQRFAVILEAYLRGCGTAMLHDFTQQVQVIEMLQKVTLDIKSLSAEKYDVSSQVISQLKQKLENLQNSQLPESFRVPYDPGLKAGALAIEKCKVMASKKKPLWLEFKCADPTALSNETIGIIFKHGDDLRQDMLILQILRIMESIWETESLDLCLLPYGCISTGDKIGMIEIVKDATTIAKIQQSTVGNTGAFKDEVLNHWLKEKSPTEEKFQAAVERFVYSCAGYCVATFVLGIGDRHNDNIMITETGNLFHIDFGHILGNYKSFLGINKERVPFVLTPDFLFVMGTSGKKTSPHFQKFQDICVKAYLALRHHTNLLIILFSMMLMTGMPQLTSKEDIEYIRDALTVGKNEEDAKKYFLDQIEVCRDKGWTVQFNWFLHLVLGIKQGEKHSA
# Chain of PI3-kinase p110-delta/p85-alpha (P27986 whole entry): as the sequence (P27986 whole entry, the tested form may be a part) above
# Chain of PI3-kinase p110-delta/p85-alpha (O00329 whole entry): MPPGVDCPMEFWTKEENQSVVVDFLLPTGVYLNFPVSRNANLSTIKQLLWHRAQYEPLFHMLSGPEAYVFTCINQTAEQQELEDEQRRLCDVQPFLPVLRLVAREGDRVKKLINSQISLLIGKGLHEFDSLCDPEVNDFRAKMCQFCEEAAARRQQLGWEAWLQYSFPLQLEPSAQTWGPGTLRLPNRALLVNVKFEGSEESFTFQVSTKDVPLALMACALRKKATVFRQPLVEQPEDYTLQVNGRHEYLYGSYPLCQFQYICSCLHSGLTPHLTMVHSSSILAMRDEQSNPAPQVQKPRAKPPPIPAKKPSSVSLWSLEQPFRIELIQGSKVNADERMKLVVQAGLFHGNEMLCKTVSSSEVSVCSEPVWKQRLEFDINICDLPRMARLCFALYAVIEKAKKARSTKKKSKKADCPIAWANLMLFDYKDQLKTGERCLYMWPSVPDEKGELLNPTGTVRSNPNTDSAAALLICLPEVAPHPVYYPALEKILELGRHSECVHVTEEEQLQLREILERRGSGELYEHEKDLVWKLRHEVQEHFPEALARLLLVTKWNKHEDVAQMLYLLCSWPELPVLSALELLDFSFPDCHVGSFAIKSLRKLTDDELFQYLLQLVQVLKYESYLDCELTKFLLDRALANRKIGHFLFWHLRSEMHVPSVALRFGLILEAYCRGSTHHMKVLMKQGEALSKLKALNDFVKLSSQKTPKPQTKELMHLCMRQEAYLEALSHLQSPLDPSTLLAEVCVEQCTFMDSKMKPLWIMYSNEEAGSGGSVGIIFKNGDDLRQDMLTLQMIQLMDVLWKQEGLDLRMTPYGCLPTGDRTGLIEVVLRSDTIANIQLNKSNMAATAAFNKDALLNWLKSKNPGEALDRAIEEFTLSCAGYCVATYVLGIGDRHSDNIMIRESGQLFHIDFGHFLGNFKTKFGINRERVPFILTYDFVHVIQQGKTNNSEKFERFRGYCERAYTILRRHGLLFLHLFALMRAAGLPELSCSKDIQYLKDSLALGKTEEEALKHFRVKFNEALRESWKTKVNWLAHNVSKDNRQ
structure (smiles),measurement,setting,value
N#Cc1c(N)nc(N)nc1N[C@H](c1nc2cccc(Cl)c2c(=O)n1-c1cc[nH]n1)C1CC1,IC50,[1],199 nM
same,Drug metabolism,[2],Metabolite_Notdetected
N#Cc1c(N[C@H](c2nc3c(Cl)cc(F)cc3c(=O)n2-c2cc[nH]n2)C2CC2)nc(N)nc1C(F)F,IC50,[3],756 nM
Nc1nc(N)c(Cl)c(N[C@H](c2nc3cccc(Cl)c3c(=O)n2-c2cc[nH]n2)C2CC2)n1,clearance,[4],9.67 mL/min/kg
same,bioavailability,[5],42%
same,Papp B→A,[6],11.8 ×10⁻⁶ cm/s
same,Papp A→B,[7],2.2 ×10⁻⁶ cm/s
same,IC50,[1],4150 nM
same,Drug metabolism,[2],Metabolite_Detected
same,Vd,[8],0.83 L/kg
C[C@H](Nc1nc(N)nc(N)c1C#N)c1nc2cccc(Cl)c2c(=O)n1-c1cc[nH]n1,IC50,[1],54 nM
same,Drug metabolism,[2],Metabolite_Notdetected
C[C@H](Nc1nc(N)nc(N)c1Cl)c1nc2cccc(Cl)c2c(=O)n1-c1ccon1,IC50,[1],499 nM
CC[C@H](Nc1ncnc2[nH]cnc12)c1nc2cccc(F)c2c(=O)n1-c1ccc(O)cc1,IC50,[3],1600 nM
same,IC50,[1],4300 nM
same,IC50,[9],14 nM
C[C@H](Nc1ncnc(N)c1C#N)c1nc2cccc(Cl)c2c(=O)n1-c1ccccc1,IC50,[3],2030 nM
same,IC50,[1],154 nM
same,IC50,[9],0.34 nM
C[C@H](Nc1ncnc(N)c1C#N)c1nc2cccc(Cl)c2c(=O)n1-c1ccc(O)cc1,IC50,[1],187 nM
C[C@H](Nc1nc(N)nc(N)c1Cl)c1nc2cccc(Cl)c2c(=O)n1-c1cc[nH]n1,clearance,[4],23.8 mL/min/kg
same,bioavailability,[5],26%
same,Papp B→A,[6],19.6 ×10⁻⁶ cm/s
same,Papp A→B,[7],1.1 ×10⁻⁶ cm/s
same,Vd,[8],1.29 L/kg
N#Cc1c(N)nc(N)nc1N[C@H](c1nc2c(Cl)cc(F)cc2c(=O)n1-c1cc[nH]n1)C1CC1,clearance,[4],1.17 mL/min/kg
same,bioavailability,[5],12%
same,Papp B→A,[6],17.3 ×10⁻⁶ cm/s
same,Papp A→B,[7],1.5 ×10⁻⁶ cm/s
same,Vd,[8],0.22 L/kg
C[C@H](Nc1nc(N)nc(N)c1Cl)c1nc2c(Cl)cc(F)cc2c(=O)n1-c1cc[nH]n1,minimal effective dose,LNCaP [10],7.5 mg/kg
same,clearance,[11],4 mL/min/kg
same,clearance,[12],4.33 mL/min/kg
same,clearance,[4],4.33 mL/min/kg
same,bioavailability,[5],66 to 66.4%
same,MRT,[13],4.7 h
same,MRT,[14],6.28 h
same,MRT,[15],4.54 h
same,inhibition in vivo at 15 mg/kg,LNCaP [16],73%
same,GI50,LNCaP [17],38 nM
same,GI50,MDA-MB-415,12 nM
same,EC50,[18],5.6 nM
same,Papp B→A,[6],21.7 ×10⁻⁶ cm/s
same,half-life,[19],4.96 h
same,bioavailability,[20],90.4%
same,GI50,ZR-75-1,2 nM
same,Papp A→B,[7],5.7 ×10⁻⁶ cm/s
same,Vd,[21],1.88 L/kg
same,GI50,PC-3,120 nM
same,clearance,[22],4.17 mL/min/kg
same,bioavailability,[23],68.6%
same,MRT,[24],1.97 h
same,Vd,[25],1.14 L/kg
same,GI50,A498,80 nM
same,inhibition in vivo at 15 mg/kg,Mus musculus [26],64%
same,fraction unbound,[27],0.0305
same,IC50,[28],> 25000 nM
same,half-life,[29],3.61 h
same,inhibition in vivo at […],Mus musculus [30],64%
same,fraction unbound,[31],0.0196
same,fraction unbound,[32],0.0333
same,inhibition in vivo at 3 mg/kg,LNCaP [33],42%
same,clearance,[34],6.83 mL/min/kg
same,Vd,[35],1.5 L/kg
same,Vd,[8],0.52 L/kg
same,IC50,[36],> 25000 nM
same,half-life,[37],2.69 h
same,inhibition in vivo at […],LNCaP [38],65%
same,half-life,[39],3.91 h
same,fraction unbound,[40],0.0085

# — ChEMBL document CHEMBL4004819, “Discovery of a Phosphoinositide 3-Kinase (PI3K) β/δ Inhibitor for the Treatment of Phosphatase and Tensin Homolog (PTEN) Deficient Tumors: Building PI3Kβ Potency in a PI3Kδ-Selective Template by Targeting Nonconserved Asp856” (J Med Chem, 2017)
